Laboratory results from ChEMBL document CHEMBL1773050, “Identification of inhibitors that block vaccinia virus infection by targeting the DNA synthesis processivity factor D4” (J Med Chem, 2011).
Values after ≈ are worked out from the molar mass of the structure shown.

Key:
[1] = biological target: Uracil-DNA glycosylase (Vaccinia virus (strain Western Reserve) (VACV) (Vaccinia virus (strainWR)), UniProt P04303); experiment: Inhibition of Vaccinia virus WR strain processivity factor D4 interaction with A20 protein assessed as inhibition of E9 DNA polymerase-mediated DIG-dUTP incorporation into DNA strand by rapid plate assay; parameters: species or system Orthopoxvirus vaccinia
Procedure, shortened: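 Annealed biotinylated primer/100-bp template was coated on streptavidin plates. Compounds were 2-fold serial dilutions in DMSO. After 37 °C for 30 min, DIG-ELISA was read at 405 nm and normalised to DMSO and EDTA controls. Triplicates were used across at least three experiments.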

Vaccinia virus = experiment: Antiviral activity against Vaccinia virus infected in BSC-1 cells by plaque reduction assay; type: functional, organism-based; conditions: Orthopoxvirus vaccinia
[2] = biological target: Uracil-DNA glycosylase (Vaccinia virus (strain Western Reserve) (VACV) (Vaccinia virus (strainWR))) (UniProt P04303); experiment: Binding affinity at Vaccinia virus WR strain D4 assessed as change in unfolding transition temperature at 50 uM by thermofluor method
Procedure, shortened: (§1)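 Native D4 at 4 μM, His-tag removed and dialysed into buffer, was tested with or without 50 μM compound (final, 1% DMSO). Buffer was 25 mM Tris pH 7.2, 0.15 M NaCl, 5 mM ZnCl2, with Sypro Orange. Fluorescence was read from 25 to 80 °C at 1 °C/min. Tm is the unfolding midpoint, and ΔTm is Tm minus the DMSO mock. At least three independent experiments were run.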

[3] = Selectivity index, CC50 for African green monkey BSC-1 cells to EC50 for Vaccinia virus; type: toxicity, cell-based; conditions: read-out: Ratio CC50/EC50
BSC-1 = experiment: (§2) Cytotoxicity against african green monkey BSC1 cells infected with Vaccinia virus assessed as lactate dehydrogenase release after 20 hrs by microplate reader; type: cell-based; conditions: chlorocebus aethiops, bsc-1, 20 h
Procedure, shortened: (§3)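 BSC-1 cells, seeded at 1 × 10^4 cells/well for 24 h, then received inhibitors at 2-fold serial dilutions in fresh medium with 1% DMSO for 20 h. LDH release into the medium was read at 492 nm after 30 min with reaction mixture in the dark. 2% Triton X-100 gave maximal release and 1% DMSO served as baseline. Triplicates were used, with three independent repeats, giving CC50.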

[4] = biological target: Uracil-DNA glycosylase (Vaccinia virus (strain Western Reserve) (VACV) (Vaccinia virus (strainWR))) (UniProt P04303); experiment: Binding affinity at Vaccinia virus WR strain D4 assessed as melting temperature at 50 uM by thermofluor method; procedure, shortened: as §1
[5] = as §2; type: cell-based, BSC-1; conditions: chlorocebus aethiops, BSC-1 cells infected with Vaccinia virus; procedure, shortened: as §3
[6] = Solubility of the compound in phosphate buffer by chemiluminescence of total nitrogen contents; type: physicochemical

## Oc1ccc(Cl)cc1Sc1cc(Cl)ccc1O [FENTICLOR]
[1]
  IC50: 38.5 µM
Vaccinia virus
  EC50: 18.7 µM

## O=S(=O)(c1ccc(C2=CSC(Nc3ccc(F)cc3)N2CCCCCCO)cc1)N1CCCC1 (stereo unspecified)
[2]
  ΔTm: -3.3 °C
[3]
  selectivity ratio: 63
[1]
  IC50: > 200 µM
BSC-1
  CC50: > 200 µM
Vaccinia virus
  EC50: 3.2 µM
[4]
  Tm: 35.1 °C

## COc1ccc(/C=C/c2nc(-c3ccccc3O)n(-c3ccccc3)n2)cc1OC
[2]
  ΔTm: -3.7 °C
[3]
  selectivity ratio: 0.5
[1]
  IC50: > 200 µM
BSC-1
  CC50: 107 µM
Vaccinia virus
  EC50: > 200 µM
[4]
  Tm: 34.7 °C

## Cc1ccnc(NC(c2ccccc2F)c2ccc3cccnc3c2O)c1 (stereo unspecified)
[2]
  ΔTm: -2 °C
[3]
  selectivity ratio: 69
[1]
  IC50: 157 µM
BSC-1
  CC50: > 200 µM
Vaccinia virus
  EC50: 2.9 µM
[4]
  Tm: 36.4 °C

## COc1cc(-c2nc3ccc(Cl)cn3c2Nc2ccc3c(c2)OCCO3)ccc1O
[2]
  ΔTm: -1.5 °C
[3]
  selectivity ratio: 18
[1]
  IC50: > 200 µM
BSC-1
  CC50: > 200 µM
Vaccinia virus
  EC50: 10.8 µM
[4]
  Tm: 36.9 °C

## CCOc1ccccc1C(=O)Nc1ccc2nc3c(c(Nc4ccc(OC)c(OC)c4)c2c1)CCCC3
[2]
  ΔTm: -2.1 °C
[3]
  selectivity ratio: 11
[1]
  IC50: 106 µM
BSC-1
  CC50: 73.7 µM
Vaccinia virus
  EC50: > 200 µM
[4]
  Tm: 36.3 °C

## O=C1c2ccccc2-c2onc3c2C1C(NC1CCCCC1)C=C3NCCO (stereo unspecified)
[1]
  IC50: 34.1 µM
[5]
  CC50 at 20 h: 127 µM
[6]; phosphate buffer, read-out: solubility
  solubility: 1.4 µg/mL (≈ 3.69 µM)

## COc1ccc(N2CCN(Cc3nc4c(c(=O)[nH]c(=O)n4C)n3Cc3ccc(Cl)cc3)CC2)cc1
[2]
  ΔTm: -2.5 °C
[3]
  selectivity ratio: 0.4
[1]
  IC50: > 200 µM
BSC-1
  CC50: 92.8 µM
Vaccinia virus
  EC50: > 200 µM
[4]
  Tm: 35.9 °C

## COc1ccc(Nc2nc(Nc3ccc(OC)cc3OC)nc(N3CCOCC3)n2)c(OC)c1
[2]
  ΔTm: -3.4 °C
[1]
  IC50: > 200 µM
BSC-1
  CC50: 170 µM
[4]
  Tm: 35 °C

## OC1COc2ccc(-c3cc(-c4ccc(F)cc4)c4c(n3)-c3cc(Cl)ccc3OC4)cc2N1 (stereo unspecified)
[2]
  ΔTm: -3.5 °C
[3]
  selectivity ratio: 3
[1]
  IC50: > 200 µM
BSC-1
  CC50: > 200 µM
Vaccinia virus
  EC50: 74.6 µM
[4]
  Tm: 34.9 °C

## COc1ccc(OCCn2c(NC(=O)c3ccc(OC)cc3)nc3ccccc32)cc1
[2]
  ΔTm: -4.1 °C
[3]
  selectivity ratio: 0.5
[1]
  IC50: 169 µM
BSC-1
  CC50: 23.2 µM
Vaccinia virus
  EC50: 47.9 µM
[4]
  Tm: 34.3 °C

## Oc1ccc(NCc2ccccc2OCc2ccccc2)cc1
[2]
  ΔTm: 14.9 °C
[3]
  selectivity ratio: 25
[1]
  IC50: 5.1 µM
BSC-1
  CC50: 175 µM
[6]; buffer
  solubility: 1.1 µg/mL (≈ 3.6 µM)
Vaccinia virus
  EC50: 7.1 µM
[4]
  Tm: 53.3 °C

## COc1cc(NC(=O)c2cccc3c2C(=O)N(C2CCCCC2)C3)cc(OC)c1OC
[2]
  ΔTm: -4.9 °C
[1]
  IC50: > 200 µM
BSC-1
  CC50: > 200 µM
Vaccinia virus
  EC50: > 200 µM
[4]
  Tm: 33.2 °C

## Cn1c(=O)n(C)c2cc(NS(=O)(=O)c3ccc(C(C)(C)C)cc3)c(NCc3ccccc3)cc21
[2]
  ΔTm: 10 °C
[3]
  selectivity ratio: > 10
[1]
  IC50: 132 µM
BSC-1
  CC50: > 200 µM
[6]; buffer
  solubility: 0.9 µg/mL (≈ 1.88 µM)
Vaccinia virus
  EC50: 18.8 µM
[4]
  Tm: 48.4 °C

## CCOC(=O)c1cnc2c(ccc3ccccc32)c1Nc1ccc(N(C)C)cc1
[2]
  ΔTm: -1.5 °C
[1]
  IC50: 139 µM
BSC-1
  CC50: > 200 µM
[4]
  Tm: 36.3 °C

## COc1ccc(NCc2nc3ccccc3n2CCOc2ccc(C)cc2)cc1
[2]
  ΔTm: -3.2 °C
[3]
  selectivity ratio: 22
[1]
  IC50: > 200 µM
BSC-1
  CC50: 121 µM
Vaccinia virus
  EC50: 5.5 µM
[4]
  Tm: 35.2 °C

## C=C(Cn1cc(C(=O)c2ccc(CC)cc2)c(=O)c2ccccc21)Nc1ccc(OC)c(OC)c1
[2]
  ΔTm: -3.2 °C
[3]
  selectivity ratio: 0.3
[1]
  IC50: > 200 µM
BSC-1
  CC50: 52.9 µM
Vaccinia virus
  EC50: > 200 µM
[4]
  Tm: 35.4 °C

## CN(C)c1ccc(NC(=O)CSc2nc(-c3ccco3)cc(C(F)(F)F)n2)cc1
[2]
  ΔTm: -1.7 °C
[3]
  selectivity ratio: 4
[1]
  IC50: 140 µM
BSC-1
  CC50: 57.2 µM
Vaccinia virus
  EC50: > 200 µM
[4]
  Tm: 35.1 °C

## COc1ccc(Nc2cc(C(=O)NCCCN3CCN(c4ccccc4F)CC3)c3ccccc3n2)c(OC)c1
[2]
  ΔTm: -3.6 °C
[3]
  selectivity ratio: 8
[1]
  IC50: > 200 µM
BSC-1
  CC50: > 200 µM
Vaccinia virus
  EC50: 25.8 µM
[4]
  Tm: 34.8 °C

## COc1cc(-c2nc(-c3ccccc3)c(-c3ccc(Br)cc3)[nH]2)cc(OC)c1O
[2]
  ΔTm: 4.6 °C
[3]
  selectivity ratio: 3
[1]
  IC50: 91.2 µM
BSC-1
  CC50: 57.2 µM
[6]; buffer
  solubility: 1.4 µg/mL (≈ 3.1 µM)
Vaccinia virus
  EC50: 16.7 µM
[4]
  Tm: 43 °C

## Fc1ccc(Nc2c(-c3ccccn3)nc3ccc(Cl)cn23)cc1
[2]
  ΔTm: -3.7 °C
[3]
  selectivity ratio: 53
[1]
  IC50: > 200 µM
BSC-1
  CC50: > 200 µM
Vaccinia virus
  EC50: 3.8 µM
[4]
  Tm: 34.7 °C

## COc1ccc(C)cc1N(CC(=O)N1CCC(C)CC1)S(=O)(=O)c1ccc(C)cc1
[2]
  ΔTm: -4.8 °C
[1]
  IC50: 175 µM
BSC-1
  CC50: > 200 µM
[4]
  Tm: 33.6 °C

## COC(=O)CC1Oc2ccc(C)cc2-n2cc(-c3ccc(F)cc3)nc21 (stereo unspecified)
[2]
  ΔTm: -6.6 °C
[3]
  selectivity ratio: 0.4
[1]
  IC50: > 200 µM
BSC-1
  CC50: 84.1 µM
Vaccinia virus
  EC50: > 200 µM
[4]
  Tm: 32.2 °C

## Cc1cc2n(n1)C(c1cc(C(C)(C)C)c(O)cc1O)Nc1ccccc1-2 (stereo unspecified)
[2]
  ΔTm: 4.9 °C
[3]
  selectivity ratio: 4
[1]
  IC50: 138 µM
BSC-1
  CC50: 92.8 µM
[6]; buffer
  solubility: 19.1 µg/mL (≈ 54.7 µM)
Vaccinia virus
  EC50: 21.5 µM
[4]
  Tm: 44.3 °C

## Cc1ccc2oc(-c3ccc(Cl)cc3)c(O)c(=O)c2c1
[2]
  ΔTm: -2 °C
[1]
  IC50: 195 µM
BSC-1
  CC50: > 200 µM
[4]
  Tm: 36.4 °C

## CCOc1ccc2c(c1)C1CC=CC1[C@H](c1ccccc1Cl)N2 (stereo partly specified)
[2]
  ΔTm: -5 °C
[3]
  selectivity ratio: 9
[1]
  IC50: 221 µM
BSC-1
  CC50: > 200 µM
Vaccinia virus
  EC50: 22.4 µM
[4]
  Tm: 35.2 °C

## Cc1ccccc1Nc1c(-c2ccc(Br)cc2O)nc2sccn12
[2]
  ΔTm: -1.9 °C
[3]
  selectivity ratio: 9
[1]
  IC50: > 200 µM
BSC-1
  CC50: 142 µM
Vaccinia virus
  EC50: > 200 µM
[4]
  Tm: 36.5 °C

## COc1ccc(Nc2c(-c3cc(Br)ccc3O)nc3ncccn23)cc1OC
[2]
  ΔTm: -0.1 °C
[3]
  selectivity ratio: 3
[1]
  IC50: 200 µM
BSC-1
  CC50: > 200 µM
Vaccinia virus
  EC50: 67.6 µM
[4]
  Tm: 38.3 °C
